# According to PubChem BioAssay:
# The source made the active and inactive calls.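 Rule for the calls, unless noted: active = GFP response above 150% of the DMSO level; inconclusive = fewer than 70 events counted for a yeast strain; inactive = the rest.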
# Key:
# [1] = hit retest on RPL19A-GFP reporter strain – cell-based, S. cerevisiae, flow cytometry, cherry picks, mother/daughter gates, confirmation (AID 2270;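 active = GFP response below 50% of the DMSO control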); details: 3 h, at 10 µM, stronger effect = lower value, 100 = same GFP as DMSO wells
# [2] = yeast TOR pathway reporter LAP4-GFP change – cell-based, cherry picks, flow cytometry, mother/daughter gates, confirmation (AID 2271;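 active = GFP response above 150% of the DMSO control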;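 note: ratio of sample to DMSO plate mean so 100% equals DMSO level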); details: S. cerevisiae LAP4-GFP strain, 3 h, at 10 µM, stronger effect = higher value, 100 means same as DMSO control
# How it was run: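 Material: Alexa 633-stained baker's yeast GFP-fusion strain; Compound dosing: single test-compound dose, 10 µM final; Incubation: 30 °C, 3 h compound incubation, rotating; Detection: HT flow cytometry, GFP fluorescence channel; Control set: positive rapamycin (400 ng/mL), negative DMSO.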
# [3] = TOR pathway reporter MEP2-GFP, retest of hits – S. cerevisiae, flow cytometry GFP, cherry picks, confirmation (AID 2272;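 active = GFP response above 150% of the DMSO control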;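 note: ratio of well signal to plate DMSO mean so 100% equals DMSO level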); details: S. cerevisiae MEP2-GFP strain, 3 h, at 10 µM, stronger effect = higher value
# [4] = yeast AGP1-GFP fluorescence change, single-dose – cell-based, flow cytometry, S. cerevisiae, cherry picks, confirmation (AID 2273);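 note: median GFP channel fluorescence over the whole cell population gate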; details: S. cerevisiae AGP1-GFP strain, 3 h, at 10 µM
# [5] = TOR pathway CIT2 reporter hit retest – S. cerevisiae, GFP fusion, cherry picks, mother/daughter gates, confirmation (AID 2274); details: S. cerevisiae CIT2-GFP strain, flow cytometry, 3 h, at 10 µM, stronger effect = higher value
# [6] = measured here: daughter cell gate
# [7] = measured here: mother cell gate
# [8] = measured here: daughter cell gate response
# [9] = measured here: mother cell gate response
SMILES,GFP response vs DMSO [1],"GFP response vs DMSO [1, 6] [%]","GFP response vs DMSO [1, 7] [%]",GFP response relative to DMSO [2],"GFP response relative to DMSO [2, 8] [%]","GFP response relative to DMSO [2, 9] [%]",GFP response vs DMSO [3],"GFP response, % of DMSO [4]","GFP response, % of DMSO [5]","GFP response, % of DMSO [5, 6] [%]","GFP response, % of DMSO [5, 7] [%]"
CC(=O)Nc1cccc(C(=O)/C=C/c2ccc(C)cc2)c1,95.8% (inactive),96.8,95.1,117% (inactive),115,120,110% (inactive),102% (inactive),103% (inactive),103,102
Cc1ccc(CCN2CC(C(=O)NCCCN(C)Cc3ccccc3)CC2=O)cc1 (stereo not drawn),99.1% (inactive),99.3,98,101% (inactive),104,100,101% (inactive),103% (inactive),98.6% (inactive),103,96
Cc1ccc(/C=C2/SC(=S)N(C3CCCCC3)C2=O)o1,100% (inactive),100,98.6,157% (active),145,161,126% (inactive),106% (inactive),98.8% (inactive),101,89.5
Cc1ccc(NC(=O)c2ccccc2)cc1,100% (inactive),99,100,98.7% (inactive),100,100,100% (inactive),91.5% (inactive),96.5% (inactive),96.5,93.4
O=S(=O)(c1ccccc1)c1ccc(C(F)(F)F)cn1,97.6% (inactive),98.3,97.8,96.1% (inactive),95.1,95.1,101% (inactive),101% (inactive),95.9% (inactive),96.8,95.7
CCCCCn1c(=O)c(C(=O)OCC)c(O)c2ccccc21,97.6% (inactive),96.1,99.7,99.2% (inactive),96,100,102% (inactive),90% (inactive),92.6% (inactive),89.9,93.8
COc1cc(NC(=O)c2cccc(F)c2)ccc1NC(=O)c1cc2ccccc2o1,97.8% (inactive),98.3,97.6,98.8% (inactive),99.3,97.5,102% (inactive),101% (inactive),97.8% (inactive),98.3,95.6
CN=C(NC)SC1CC(=O)N(c2ccccc2)C1=O (stereo not drawn),99.3% (inactive),97.8,102,99.8% (inactive),98.7,103,97.8% (inactive),93.5% (inactive),92.6% (inactive),93.2,91.2
CC(=O)NN1C(=O)/C(=C/c2ccc(Br)o2)SC1=S,103% (inactive),101,102,128% (inactive),122,126,139% (inactive),111% (inactive),153% (active),150,150
Cc1nn(Cc2ccc(Cl)cc2)c(=O)n1N(C)c1ncc(C(F)(F)F)cc1Cl,96% (inactive),98.1,97.2,96.7% (inactive),97.6,95.1,96.2% (inactive),95.4% (inactive),99.7% (inactive),101,98.5
Cc1ccnc(N2C(=O)c3cccc4c([N+](=O)[O-])ccc(c34)C2=O)c1,102% (inactive),101,95,182% (active),177,178,318% (active),123% (inactive),177% (active),159,164
COc1cc(NC(C)=O)ccc1NC(=O)c1cc2ccccc2o1,99% (inactive),97.8,98.2,95% (inactive),97.2,96.2,100% (inactive),102% (inactive),100% (inactive),98.1,101
O=C(Cc1ccc(-c2ccccc2)cc1)OCC(=O)N1CCCC1=O,96.5% (inactive),93.9,97.2,112% (inactive),111,114,97.8% (inactive),96.3% (inactive),91.3% (inactive),89.9,91.2
CC(=O)c1ccc(NC(=O)CN2CCC(NC(=O)C3CCCCC3)CC2)cc1,102% (inactive),102,103,98.8% (inactive),97.9,99.5,104% (inactive),95.6% (inactive),96.4% (inactive),98.3,95.6
CCOC(=O)CNc1c(-c2ccc(OC)cc2)nc2ccc(Cl)cn12,100% (inactive),98.4,101,99.8% (inactive),98.7,102,97.8% (inactive),99.2% (inactive),95.2% (inactive),93.2,93.4
O=[N+]([O-])c1ccc(Sc2nc3ccccc3o2)c([N+](=O)[O-])c1,93.5% (inactive),93.4,92,157% (active),151,158,114% (inactive),96% (inactive),108% (inactive),109,100
COc1ccccc1NC(=O)c1ccc(N)cc1,98% (inactive),98,98.1,100% (inactive),102,100,99.5% (inactive),98.7% (inactive),102% (inactive),104,101

SMILES,GFP response vs DMSO [1],"GFP response vs DMSO [1, 6] [%]","GFP response vs DMSO [1, 7] [%]",GFP response relative to DMSO [2],"GFP response relative to DMSO [2, 8] [%]","GFP response relative to DMSO [2, 9] [%]",GFP response vs DMSO [3],"GFP response, % of DMSO [4]","GFP response, % of DMSO [5]","GFP response, % of DMSO [5, 6] [%]","GFP response, % of DMSO [5, 7] [%]"
O=C(O)c1ccc(/C=N/NC(=O)c2ccc(Br)cc2)cc1,102% (inactive),100,102,98.2% (inactive),95.9,98.4,101% (inactive),99.8% (inactive),94.4% (inactive),93.8,94.4
Cc1cc(C)n(C(=O)/C(C#N)=N\Nc2ccccc2[N+](=O)[O-])n1,91.7% (inactive),71.4,88.6,138% (inactive),98.7,154,163% (inactive),123% (inactive),102% (inactive),73.6,105
Cn1ncc2c(O/N=C(\N)c3ccc(C(C)(C)C)cc3)ncnc21,92.7% (inactive),92,87.9,143% (inactive),96.6,162,121% (inactive),106% (inactive),182% (active),114,155
COc1ccc(N2C(=O)CC(Sc3ncn[nH]3)C2=O)c(OC)c1 (stereo not drawn),107% (inactive),112,102,172% (active),161,167,110% (inactive),102% (inactive),109% (inactive),115,101
Cc1ccccc1OCC(=O)NNC(=S)NC(=O)c1ccco1,122% (inactive),111,118,147% (inactive),135,137,129% (inactive),110% (inactive),125% (inactive),122,112
Cc1[nH]n(-c2ncc(-c3ccccc3)s2)c(=O)c1C(c1ccc(Cl)cc1)C(C#N)C#N (stereo not drawn),94.5% (inactive),98.1,91.6,156% (active),136,159,106% (inactive),100% (inactive),95.8% (inactive),101,89.3
CCOc1ccccc1NC(=O)c1nc(S(=O)(=O)Cc2cccc(C)c2)ncc1Cl,101% (inactive),100,101,101% (inactive),102,103,100% (inactive),101% (inactive),97.8% (inactive),96.5,98.7
Cc1ccc(-c2csc3ncn(Cc4ccc(C(=O)O)cc4)c(=O)c23)cc1C,98.8% (inactive),97.3,99,117% (inactive),114,120,105% (inactive),116% (inactive),106% (inactive),105,107
C=CCn1c(=O)c(C(=O)Nc2ccccc2O)c(O)c2ccccc21,99.8% (inactive),98.9,101,108% (inactive),106,106,105% (inactive),98.7% (inactive),104% (inactive),105,102
Cc1cccc(NC(=O)CC2SC(=O)N(c3ccccc3)C2=O)c1 (stereo not drawn),96.6% (inactive),99.4,93,126% (inactive),128,126,109% (inactive),93.9% (inactive),104% (inactive),106,97.3
Cc1ccc(NC(=S)NCC23C=CC(O2)C2C(=O)N(c4ccc(C)cc4)C(=O)C23)cc1 (stereo not drawn),102% (inactive),101,102,105% (inactive),105,106,104% (inactive),98.9% (inactive),100% (inactive),98.1,101
CCCc1[nH]nc2c1C1(C(=O)N(C(C)C)c3ccccc31)C(C#N)=C(N)O2 (stereo not drawn),98.2% (inactive),99.8,98.2,96.5% (inactive),104,96.4,106% (inactive),99.1% (inactive),98.6% (inactive),101,99.3
CC(=O)c1sc2nc(C)c3c(c2c1N)CCCC3,89.4% (inactive),88.5,89.3,111% (inactive),104,115,101% (inactive),98.2% (inactive),91.7% (inactive),88.7,92.6
CN1CCc2c(sc3c2C(=O)NC(c2ccc4c(c2)OCO4)N3)C1 (stereo not drawn),98.4% (inactive),99.8,98.5,96.5% (inactive),95,98.5,106% (inactive),102% (inactive),102% (inactive),102,99.1
O=C(NCc1ccncc1)C12CC3CC(CC(Cl)(C3)C1)C2,96.2% (inactive),98.1,96.8,97% (inactive),95.9,96.2,99% (inactive),99.8% (inactive),105% (inactive),105,103
CN1C(=O)/C(=N\OC(=O)c2cccc3ccccc23)c2ccccc21,102% (inactive),99.8,93.4,163% (active),140,154,110% (inactive),88.4% (inactive),99.3% (inactive),102,80.5
